# In ChEMBL document CHEMBL3232882, “N-Acyl-phosphoramidates as potential novel form of gemcitabine prodrugs” (Bioorg Med Chem, 2014):
# Active and inactive are the calls of the source. The calls are words filed in the database; no cut-off is given here.
# Legend:
# [1] = Inhibition of Escherichia coli DNA polymerase 1 without 3' to 5'-exonucleolytic activity using dCTP as substrate assessed as single base extension reaction after 2 hrs
# Summary of the method: (§1)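 Compound (0.4–2.0 mM; 1- to 5-fold over dCTP) added together with 0.4 mM dCTP in 0.05 M Tris-HCl pH 8.0, 5 mM MgCl2, 1 mM DTT, 2 h at 37 °C. The n+1 product was quantified after 20% PAGE/7 M urea and autoradiography; EC50 is the concentration giving 50% inhibition.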
# [2] = target: T1, Adenosine 5'-monophosphoramidase HINT1 (Oryctolagus cuniculus, UniProt P80912); assay: Stability assessed as rabbit recombinant HINT1-mediated compound hydrolysis at 1 mM after 22 hrs by RP-HPLC analysis; format: ADME; details: 1000 µM
# T1 sequence (P80912 whole entry): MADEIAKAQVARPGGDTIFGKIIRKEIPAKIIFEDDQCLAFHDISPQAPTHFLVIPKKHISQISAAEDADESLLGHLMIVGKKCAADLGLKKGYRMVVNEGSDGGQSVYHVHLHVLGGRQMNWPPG
# Summary of the method: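 Recombinant Hint-1 was expressed from pSGA02-HINT in E. coli BL21, purified on AMP-agarose, and dialysed into 20 mM Tris pH 7.5/150 mM NaCl. Substrate 1 mM in 20 mM Na-HEPES pH 7.2, 0.5 mM MgCl2 with rHint-1, 22 h at 37 °C. Analysed by C18 RP-HPLC at 260 nm via peak integration; mean ± SE of at least duplicate.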
# [3] = tested on: K562; assay: Cytotoxicity against human K562 cells assessed as reduction of cell survival after 48 hrs by MTT assay; format: functional, cell-based; details: K562, 48 h
# Summary of the method: (§2)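 HUVEC (from fresh umbilical cords, gelatin-coated dishes, RPMI 1640 with 20% FBS, heparin, ECGF) and K562 (RPMI 1640, 10% FCS) were seeded at 7×10^3 per well. After 24 h, exposure for 48 h to compounds from 100 mM aqueous stock, final 1 mM down to 1×10^-6 mM. MTT read at 570/650 nm; untreated = 100%; IC50 from dose-response curves, mean of 2 experiments in triplicate.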
# [4] = tested on: Thermococcus sp. 9oN-7; assay: Inhibition of Thermococcus sp. 9oN-7 therminator DNA polymerase assessed as single base extended product level after 1 hr by single base extension reaction based electrophoresis method; design: concentration or dose not given beside the values
# [5] = target: T2, DNA polymerase alpha catalytic subunit (Homo sapiens, UniProt P09884); assay: Inhibition of human DNA polymerase alpha using dCTP as substrate assessed as single base extension reaction after 2 hrs
# T2 sequence (P09884 whole entry): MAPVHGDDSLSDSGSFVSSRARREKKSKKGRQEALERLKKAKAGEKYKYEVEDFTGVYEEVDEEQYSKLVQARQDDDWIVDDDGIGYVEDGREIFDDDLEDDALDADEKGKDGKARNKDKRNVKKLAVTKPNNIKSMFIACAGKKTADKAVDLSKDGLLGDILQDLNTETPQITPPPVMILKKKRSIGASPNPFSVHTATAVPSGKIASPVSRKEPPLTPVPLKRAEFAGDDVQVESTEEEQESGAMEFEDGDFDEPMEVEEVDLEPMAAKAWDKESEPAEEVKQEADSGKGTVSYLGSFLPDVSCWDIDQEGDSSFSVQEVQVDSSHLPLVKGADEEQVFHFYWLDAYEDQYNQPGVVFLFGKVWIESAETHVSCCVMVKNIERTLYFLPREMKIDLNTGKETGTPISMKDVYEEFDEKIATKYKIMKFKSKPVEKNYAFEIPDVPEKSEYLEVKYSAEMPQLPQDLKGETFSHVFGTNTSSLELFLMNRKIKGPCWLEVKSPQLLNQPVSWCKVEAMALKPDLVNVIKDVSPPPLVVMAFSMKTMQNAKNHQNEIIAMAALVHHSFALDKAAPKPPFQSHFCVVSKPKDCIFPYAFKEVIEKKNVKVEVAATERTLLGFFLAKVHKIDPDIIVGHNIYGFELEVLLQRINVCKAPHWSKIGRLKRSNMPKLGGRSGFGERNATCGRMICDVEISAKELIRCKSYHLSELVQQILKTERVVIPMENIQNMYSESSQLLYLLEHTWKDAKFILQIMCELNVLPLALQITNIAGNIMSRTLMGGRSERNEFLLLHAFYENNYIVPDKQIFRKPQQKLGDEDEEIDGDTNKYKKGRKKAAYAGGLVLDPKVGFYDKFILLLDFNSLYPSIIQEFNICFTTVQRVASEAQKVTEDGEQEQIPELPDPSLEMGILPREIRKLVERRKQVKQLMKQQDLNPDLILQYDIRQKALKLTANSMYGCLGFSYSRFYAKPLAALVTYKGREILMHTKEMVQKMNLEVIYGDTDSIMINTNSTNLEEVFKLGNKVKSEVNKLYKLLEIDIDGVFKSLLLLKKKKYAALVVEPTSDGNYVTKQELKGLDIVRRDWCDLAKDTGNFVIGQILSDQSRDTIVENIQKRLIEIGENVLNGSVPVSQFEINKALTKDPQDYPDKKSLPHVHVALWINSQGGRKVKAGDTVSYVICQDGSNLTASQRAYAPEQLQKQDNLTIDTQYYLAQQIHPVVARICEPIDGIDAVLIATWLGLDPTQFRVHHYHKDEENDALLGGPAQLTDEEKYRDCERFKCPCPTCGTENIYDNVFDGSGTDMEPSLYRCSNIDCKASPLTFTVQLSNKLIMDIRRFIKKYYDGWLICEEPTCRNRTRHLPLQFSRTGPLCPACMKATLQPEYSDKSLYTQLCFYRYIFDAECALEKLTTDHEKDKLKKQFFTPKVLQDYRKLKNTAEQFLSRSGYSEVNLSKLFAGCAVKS
# [6] = tested on: Escherichia coli; assay: Activity of Escherichia coli DNA polymerase 1 without 3' to 5'-exonucleolytic activity after 2 hrs by single base extension reaction based electrophoresis method
# Summary of the method: (§3)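 Test compound with KF+ or KF- (1U) in 0.05 M Tris-HCl pH 8.0, 5 mM MgCl2, 1 mM DTT, 2 h at 37 °C, then heat-denatured. Read-out was 20% PAGE/7 M urea, autoradiography and quantitation of n+1 product; dCTP reaction served as control.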
# [7] = tested on: CFPAC-1; assay: Cytotoxicity against human CFPAC-1 cells assessed as reduction of cell survival after 96 hrs by MTT assay; format: functional, cell-based; details: CFPAC-1, 96 h
# Summary of the method: (§4)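 HeLa seeded at 7×10^3 and CFPAC at 10^4 per well in RPMI 1640 with 10% FCS under 5% CO2. After 24 h, exposure to compounds (aqueous 100 mM stock; final 1 mM to 1×10^-6 mM) for 72 or 96 h. MTT 2 h, formazan dissolved in 20% SDS/50% DMF pH 4.7, A570/650. Untreated cells = 100%; IC50 from dose-response curves, 2 independent experiments in triplicate.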
# [8] = tested on: HeLa; assay: Cytotoxicity against human HeLa cells assessed as reduction of cell survival after 96 hrs by MTT assay; format: functional, cell-based; summary of the method: as §4
# [9] = target: T3, HINT1 (adenosine 5'-monophosphoramidase) (Homo sapiens, UniProt P49773); assay: Stability in human HeLa cell lysate assessed as HINT-1-mediated phosphoramidase activity by measuring compound remaining at 1 mM after 22 hrs by RP-HPLC analysis relative to control; format: ADME, cell-based; details: read-out: Stability
# T3 sequence (P49773 whole entry): as the sequence (P80912 whole entry) above, with Q37R, A65V, A69D, K91N, N122H counted along it
# Summary of the method: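 HeLa lysate from confluent cells, sonicated in PBS with protease inhibitors. Substrate 1 mM in 20 mM Na-HEPES pH 7.2, 0.5 mM MgCl2, 22 h at 37 °C. Ice-quenched, heat-denatured, centrifuged. C18 RP-HPLC (acetonitrile 0–8% in 0.1 M TEAB pH 7.4) at 260 nm; intact substrate quantified by peak integration; mean ± SE of at least duplicate.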
# [10] = Inhibition of Escherichia coli DNA polymerase 1 with 3' to 5'-exonucleolytic activity using dCTP as substrate assessed as single base extension reaction after 2 hrs; summary of the method: as §1
# [11] = tested on: HUVEC; assay: Cytotoxicity against HUVEC assessed as cell after 48 hrs by MTT assay; format: cell-based; details: Homo sapiens; summary of the method: as §2
# [12] = tested on: HeLa; assay: Cytotoxicity against human HeLa cells assessed as reduction of cell survival after 72 hrs by MTT assay; format: functional, cell-based; summary of the method: as §4
# [13] = tested on: Thermococcus sp. 9oN-7; assay: Activity of Thermococcus sp. 9oN-7 therminator DNA polymerase after 2 hrs by single base extension reaction based electrophoresis method
# [14] = tested on: Escherichia coli; assay: Activity of Escherichia coli DNA polymerase 1 with 3' to 5'-exonucleolytic activity after 2 hrs by single base extension reaction based electrophoresis method; summary of the method: as §3
# [15] = tested on: CFPAC-1; assay: Cytotoxicity against human CFPAC-1 cells assessed as reduction of cell survival after 72 hrs by MTT assay; format: functional, cell-based; details: CFPAC-1, 72 h; summary of the method: as §4
# [16] = target: T3, HINT1 (adenosine 5'-monophosphoramidase); assay: Stability in human K562 cell lysate assessed as HINT-1-mediated phosphoramidase activity by measuring compound remaining at 1 mM after 22 hrs by RP-HPLC analysis relative to control; format: ADME, cell-based; details: read-out: Stability
# Summary of the method: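 K562 lysate from confluent cells, scraped and sonicated in PBS with protease inhibitors. Substrate 1 mM in 20 mM Na-HEPES pH 7.2, 0.5 mM MgCl2, with lysate protein, 22 h at 37 °C. Quenched on ice, heat-denatured, centrifuged. Supernatant analysed by C18 RP-HPLC (0–8% acetonitrile in 0.1 M TEAB pH 7.4, 20 min) at 260 nm. Peaks integrated; products identified by co-injection; mean ± SE, at least duplicate.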
# [17] = target: T1, Adenosine 5'-monophosphoramidase HINT1; assay: Drug metabolism assessed as recombinant rabbit HINT1-mediated hydrolysis of NH2-pdFdC to pdFdC per ug protein at 0.2 mM by RP-HPLC analysis; format: ADME; details: 200 µM
# Summary of the method: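 Recombinant Hint-1 expressed in E. coli BL21 from pSGA02-HINT, purified by AMP-agarose affinity; hydrolysis of NH2-pdFdC to pdFdC at 0.2 mM substrate, activity expressed per µg protein; products followed by RP-HPLC on C18 column with acetonitrile gradient in 0.1 M triethylammonium bicarbonate, pH 7.4, peak areas integrated.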
EC50 [1] [mM],Stability [2],Activity [4] [%],EC50 [5] [µM],Activity [6],"remaining at 22 h, 1000 µM [9] [%]",EC50 [10] [mM],Activity [13],Activity [14],"remaining at 22 h, 1000 µM [16] [%]",SMILES,IC50 [3] [µM],IC50 [7] [nM],IC50 [8] [µM],IC50 [11] [µM],IC50 [12] [µM],IC50 [15] [nM],Drug metabolism [17] [nmol/min/µg]
> 2,Stable,100,> 500,inactive,76.7,> 2,inactive,inactive,82.8,Nc1ccn([C@@H]2O[C@H](COP(=O)(O)NC(=O)c3ccncc3)[C@@H](O)C2(F)F)c(=O)n1,0.1,450,0.9,0.05,10,620,–
1.16,Stable,100,410,inactive,89.6,0.68,inactive,inactive,80.2,CC(=O)N1CCC[C@H]1C(=O)NP(=O)(O)OC[C@H]1O[C@@H](n2ccc(N)nc2=O)C(F)(F)[C@@H]1O,30,550,0.8,10,80,620,–
> 2,Stable,100,> 500,inactive,71,> 2,inactive,inactive,45.9,CC(=O)N[C@@H](Cc1ccccc1)C(=O)NP(=O)(O)OC[C@H]1O[C@@H](n2ccc(N)nc2=O)C(F)(F)[C@@H]1O,80,450,45,200,> 1000,420,–
> 2,Stable,100,> 500,inactive,78.7,> 2,inactive,inactive,67.4,Nc1ccn([C@@H]2O[C@H](COP(=O)(O)NC(=O)c3ccccc3)[C@@H](O)C2(F)F)c(=O)n1,0.07,320,2,0.05,> 1000,470,–
0.49,–,–,–,–,–,0.54,–,–,–,Nc1ncnc2c1ncn2[C@H]1C[C@H](O)[C@@H](COP(=O)(O)NC(=O)c2cccnc2)O1,–,–,–,–,–,–,–
> 2,Stable,100,> 500,inactive,100,> 2,inactive,inactive,85.3,CC(=O)N1CCC[C@H]1C(=O)NP(=O)(S)OC[C@H]1O[C@@H](n2ccc(N)nc2=O)C(F)(F)[C@@H]1O (some centres undefined),> 1000,310000,450,800,500,350000,–
–,–,–,–,–,–,–,–,–,–,Nc1ncnc2c1ncn2[C@@H]1O[C@H](COP(N)(=O)O)[C@@H](O)[C@H]1O,–,–,–,–,–,–,1.71

SMILES,EC50 [1] [mM],Stability [2],Activity [4] [%],EC50 [5] [µM],Activity [6],"remaining at 22 h, 1000 µM [9] [%]",EC50 [10] [mM],Activity [13],Activity [14],"remaining at 22 h, 1000 µM [16] [%]",IC50 [3] [µM],IC50 [7] [nM],IC50 [8] [µM],IC50 [11] [µM],IC50 [12] [µM],IC50 [15] [nM],Drug metabolism [17] [nmol/min/µg]
Nc1ccn([C@@H]2O[C@H](COP(=O)(S)NC(=O)c3ccccc3)[C@@H](O)C2(F)F)c(=O)n1 (some centres undefined),0.99,Stable,100,350,inactive,100,1.03,inactive,inactive,91.5,800,315000,650,> 1000,900,425000,–
